Experimental data collected from several papers.
Each line is one published result; the experiments were not run side by side.
Target: Peripheral plasma membrane protein CASK (CASK, Homo sapiens, UniProt O14936)
Sequence (O14936 1-926, as in one of the studies): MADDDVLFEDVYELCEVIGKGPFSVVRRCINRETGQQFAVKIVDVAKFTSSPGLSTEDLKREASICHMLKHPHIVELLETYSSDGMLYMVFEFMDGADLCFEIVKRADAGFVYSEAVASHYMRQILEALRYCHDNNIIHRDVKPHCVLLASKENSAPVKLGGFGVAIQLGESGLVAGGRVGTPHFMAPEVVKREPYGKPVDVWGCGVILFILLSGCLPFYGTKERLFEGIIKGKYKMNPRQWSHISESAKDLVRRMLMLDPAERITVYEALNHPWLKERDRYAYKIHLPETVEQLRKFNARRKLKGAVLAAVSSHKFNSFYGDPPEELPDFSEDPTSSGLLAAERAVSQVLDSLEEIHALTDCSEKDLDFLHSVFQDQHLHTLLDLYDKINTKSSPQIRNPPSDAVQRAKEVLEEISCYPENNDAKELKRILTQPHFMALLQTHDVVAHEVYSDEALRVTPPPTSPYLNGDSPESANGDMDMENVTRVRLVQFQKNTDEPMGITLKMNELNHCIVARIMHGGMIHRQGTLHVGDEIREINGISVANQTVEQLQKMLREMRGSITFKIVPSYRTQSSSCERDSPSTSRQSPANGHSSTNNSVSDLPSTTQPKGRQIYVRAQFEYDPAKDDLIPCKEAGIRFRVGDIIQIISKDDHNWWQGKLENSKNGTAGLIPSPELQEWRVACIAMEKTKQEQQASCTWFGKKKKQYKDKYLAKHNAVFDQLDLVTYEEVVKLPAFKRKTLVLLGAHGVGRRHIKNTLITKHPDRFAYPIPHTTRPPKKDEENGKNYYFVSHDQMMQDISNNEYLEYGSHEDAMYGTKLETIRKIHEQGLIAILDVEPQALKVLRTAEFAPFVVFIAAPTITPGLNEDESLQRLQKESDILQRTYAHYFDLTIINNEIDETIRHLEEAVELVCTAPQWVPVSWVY

COc1cnc(Nc2cccc(S(N)(=O)=O)c2)nc1N1CCN(c2ccccc2)C(=O)C1 — remaining binding (binding; competition with immobilised ligand; 1 µM): 79%
CN(C)c1ncc(F)c(-c2cnn3ncccc23)n1 — remaining binding (binding; competition with immobilised ligand; 1 µM): 79%
CCC(=N\O)/C(C)=C/c1ccc(F)cc1 — remaining binding (cell-free assay; competition with immobilised ligand; 1 µM): 70%
Nc1ncc2c(n1)-c1c([nH]c3ccc(C#CC4CC4)cc13)CCCC2 — remaining binding (binding; competition with immobilised ligand; 1 µM): 88%
O=C(c1ccc(Nc2ncc(Cl)c(-c3cc4ccccc4s3)n2)cc1)N1CCC(N2CCCC2)CC1 — remaining binding (binding; competition with immobilised ligand; 1 µM): 74%
COc1cnc(Nc2cccc(S(N)(=O)=O)c2)nc1N1CCN(c2ccccc2)CC1 — remaining binding (binding; competition with immobilised ligand; 1 µM): 95%
COc1ncc2cc3ccccc3nc2c1C#N — remaining binding (cell-free assay; competition with immobilised ligand; 5 µM): 99%
O=C(Nc1c[nH]nc1C(=O)NC1CCNCC1)c1cc(F)cc(F)c1 — remaining binding (binding; competition with immobilised ligand; 1 µM): 66%
CSc1cccnc1N1CCN(Cc2nc3ccccc3[nH]2)CC1 — remaining binding (cell-free assay; competition with immobilised ligand; 1 µM): 100%
C[C@@H]1CCN(c2nccc(-c3cnn4ncccc34)n2)C1 — remaining binding (binding; 1 µM): 84%
O=C(c1ccc(Nc2nccc(-c3cc4ccccc4s3)n2)cc1)N1CCC(N2CCCC2)CC1 — remaining binding (binding; competition with immobilised ligand; 1 µM): 85%
COc1ccnn2ncc(-c3ccnc(N(C)C)n3)c12 — remaining binding (binding; 1 µM): 96%
O=c1nc(-c2ccccn2)sc2ccccc12 — remaining binding (binding; competition with immobilised ligand; 1 µM): 84%
Cc1cnc(Nc2ccc(C(=O)N3CCC(N4CCCC4)CC3)cc2)nc1-c1cc2ccccc2s1 — remaining binding (binding; competition with immobilised ligand; 1 µM): 100%
O=C(O)[C@@H]1[C@@H](Cn2nnc3ccccc3c2=O)CC[C@H]1C(=O)c1ccc(OCCC2CCOCC2)cc1 — remaining binding (cell-free assay; competition with immobilised ligand; 1 µM): 100%
CN(C)c1nccc(-c2cnn3ncccc23)n1 — remaining binding (binding; competition with immobilised ligand; 1 µM): 90%
CCCCN(CCCC)C(=O)CN1C[C@@H](c2cc(OC)c3c(c2)OCO3)[C@H](C(=O)O)[C@H]1CC(C)(C)CCC — remaining binding (cell-free assay; competition with immobilised ligand; 1 µM): 90.5%
F[C@@H]1CCN(c2nccc(-c3cnn4ncccc34)n2)C1 — remaining binding (binding; 1 µM): 100%
Cn1nc(C(=O)NCc2ccc(C(=O)O)cc2)cc1-c1ccc2[nH]ccc2c1 — remaining binding (cell-free assay; competition with immobilised ligand; 0.1 µM): 69%
N[C@@H]1CCN(c2nccc(-c3cnn4ncccc34)n2)C1 — remaining binding (binding; 1 µM): 100%
FC(F)(F)Oc1cccc(-c2cnc3ccc(-c4ccncc4)nn23)c1 — remaining binding (cell-free assay; competition with immobilised ligand; 5 µM): 50%
